MPTP inh = permeability transition pore inhibition; isolated mouse mitochondria, Ca2+ swelling absorbance, 30 min; inhibition, % at 10 µM; 360,000 tested, 1.4% active; AID 602449;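 active = inhibition of 50% or more, scaled per plate between neutral and stimulator controls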;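 note: 0% = DMSO wells given calcium and 100% = 1 mM EGTA wells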
NR3A LBD binder = modulates the human NR3A ligand-binding domain; NR3A LBD differential scanning fluorimetry, Tm shift; 0% = protein alone, 100% = glycine-bound protein; Tm shift relative to glycine control, % at 25 µM; 340,000 tested, 2.5% active;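 active = melting temperature shift of at least 10% of the positive control shift, at one fixed dose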
SKN-1 block = C. elegans SKN-1 inhibition | C. elegans VP596 Pgst-4::GFP/RFP ratio, acrylamide-induced, 24 h | inhibition, % at 21.8 µM | 360,000 tested, 0.49% active;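 active = interference check ratio from 0.5 to 1.5 plus GFP to RFP signal ratio inhibition reaching or exceeding a fixed threshold, cut at about 30% in these data, passing the limit was not always enough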
ADAM17 inh = inhibitors of human ADAM17; AID 720648; recombinant ADAM17, EDANS/DABCYL FRET peptide cleavage; inhibition, % at 6.95 µM; 370,000 tested, 0.83% active;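 active = inhibition above the mean of compounds lying between control limits plus 3 SD, set per campaign, cut at about 8.5% in these data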;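 note: 0% = DMSO-only wells as the low control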
MT1-MMP act inh = blocks activation of human MT1-MMP | P50281 | HT1080 RFP-PRO-GFP cells, GFP/RFP ratio fluorescence, overnight; percent of plate control window, DMSO zero | GFP/RFP ratio change, % at 20 µM | 360,000 tested, 0.061% active | AID 651647;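 active = GFP/RFP ratio change of at least 30% with cell ATP level not reduced by more than half and red fluorescence within 50% of control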
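Assay system: HT1080 RFP-PRO-GFP cells. Benchmarks: DMSO vehicle wells and RFP-L50D-GFP reporter cell wells. Times: overnight cell settling, then overnight compound exposure, 37 °C, 5% CO2. Compound: 20 µM single dose, 1% DMSO. Read-out basis: GFP/RFP fluorescence ratio.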
ADAM10 inh = ADAM10 inhibition, QFRET primary screen. AID 720582. recombinant ADAM10, EDANS/DABCYL FRET peptide cleavage, 3 h. O14672. inhibition, % at 7 µM. 370,000 tested, 0.62% active;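 active = inhibition above a per-campaign cutoff equal to the mean of compounds falling between control-based bounds plus 3 SD, cut at about 20% in these data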;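 note: 0% = DMSO wells while the 100% control is not disclosed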
Target sequence (O14672 214-748 limits assumed): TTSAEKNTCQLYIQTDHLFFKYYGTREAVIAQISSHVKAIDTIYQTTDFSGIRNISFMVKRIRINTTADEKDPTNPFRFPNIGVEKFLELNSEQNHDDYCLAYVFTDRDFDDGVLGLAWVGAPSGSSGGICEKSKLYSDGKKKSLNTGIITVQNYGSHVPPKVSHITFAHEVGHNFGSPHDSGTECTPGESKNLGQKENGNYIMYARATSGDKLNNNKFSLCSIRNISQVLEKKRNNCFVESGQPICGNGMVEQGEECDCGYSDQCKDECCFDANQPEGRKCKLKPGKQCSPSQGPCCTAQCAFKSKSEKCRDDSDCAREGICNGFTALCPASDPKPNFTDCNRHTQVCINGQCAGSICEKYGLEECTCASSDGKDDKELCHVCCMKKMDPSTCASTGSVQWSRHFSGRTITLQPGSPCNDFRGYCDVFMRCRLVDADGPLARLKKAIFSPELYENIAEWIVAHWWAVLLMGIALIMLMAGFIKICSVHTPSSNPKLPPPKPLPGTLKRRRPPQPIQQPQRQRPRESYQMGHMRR
ADAM10 counter = inhibits human ADAM10 in ADAM17 exosite counter-screen; shares compounds with ADAM17 inh; recombinant ADAM10, EDANS/DABCYL FRET peptide cleavage, 3 h; inhibition, % at 6.95 µM; 2,900 tested, 47% active;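 active = mean inhibition over the triplicate runs exceeds the activity threshold set in the earlier primary screen, cut at about 20% in these data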;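 note: 0% = DMSO wells and 100% = marimastat wells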
ADAM17 confirm = human ADAM17 inhibition, confirmation; shares compounds with ADAM17 inh; recombinant ADAM17, EDANS/DABCYL QFRET peptide cleavage; inhibition, % at 6.95 µM; 2,900 tested, 65% active; AID 743257;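 active = mean inhibition across replicates above the hit cutoff set in the primary screen, cut at about 8.5% in these data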;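 note: 0% = DMSO wells and 100% = marimastat wells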
* = called active by the depositor; . = not tested or not shown. A selection: hits, their analogues and other compounds. The true share with any hit is near 4.7%.

SMILES	MPTP inh	NR3A LBD binder	SKN-1 block	ADAM17 inh	MT1-MMP act inh	ADAM10 inh	ADAM10 counter	ADAM17 confirm
Cc1c(Cl)cccc1NC(=O)CN1CCC(C(O)(c2ccccc2)c2ccccc2)CC1	1	-1	9	8.8*	-11	13	30*	16*
COc1ccc(C(=O)Nc2ccc(S(=O)(=O)Nc3cc(C)nc(C)n3)cc2)c(OC)c1	-7	5	-1	7	-4	1	.	.
CCOC(=O)c1c(C)[nH]c(C)c1C(=O)COC(=O)/C=C/c1ccc(OC(F)F)cc1	0	-1	1	9.3*	-1	17	21*	10*
O=C(Nc1ccc(F)cc1F)Nc1ccc(F)cc1F	17	-2	8	2	-7	8	.	.
CC1=Nc2cc(C(=O)NCCN3CCOCC3)ccc2Sc2c(C)ccc(C)c21	-4	3	10	9.3*	-2	1	-15	0
CCOC(=O)/C(C#N)=C1\Nc2ccccc2N=C1N(CC(C)C)CC(C)C	3	-1	6	-9	.	-26	.	.
COc1cccc(NC(=O)CC2S/C(=N\S(=O)(=O)c3ccccc3)N(c3ccccc3)C2=O)c1 (configuration not stated)	2	3	4	10*	1	16	15	9.8*
O=C(Cn1c(=O)sc2ccccc21)Nc1ccc(S(=O)(=O)N2CCCCC2)cc1	14	-1	10	8.8*	11	11	30*	17*
O=C(Nc1ccc(F)cc1)c1ccccc1Oc1ccc(C(F)(F)F)cc1[N+](=O)[O-]	46	-1	7	11*	-10	17	23*	12*
CCN(C(=O)C1=COCCO1)c1nc2c(C)cccc2s1	2	1	24	9.3*	-1	5	-2	3
CC(C)(C)OC(=O)CNC(=O)c1[nH]cnc1C(=O)NCC(=O)OCc1ccccc1	0	0	14	0	-4	6	.	.
COc1ccc(N(C)S(=O)(=O)c2cccc(C(=O)Nc3ccc4c(c3)OCCO4)c2)cc1	0	-8	-10	11*	-2	14	24*	13*
COc1ccc(C2OC(CCc3ccccc3)CC3=C2C(=O)OC(C)(C)O3)cc1 (configuration not stated)	0	.	-2	8.7*	-3	6	8	6
O=C(Nc1nnc(-c2ccccn2)o1)c1ccc(Br)cc1	-3	-3	6	-3	3	1	.	.
Cc1cccc(NC(=O)c2nc[nH]c2C(=O)Nc2cccc(C)c2)c1	4	-9	7	-2	2	-2	.	.
CC(C)(C)OC(=O)N1C(=O)[C@](OC(=O)c2ccccc2)(c2ccccc2)c2cccc(F)c21	-1	.	15	5	1	-3	.	.
CCCCCn1c(=O)[nH]c2cc(C(=O)N3CCN(c4ccc(F)cc4)CC3)ccc2c1=O	4	1	9	-1	-3	-5	.	.
CC(=O)Nc1ccc(NC(=O)COC(=O)c2ccc([N+](=O)[O-])o2)cc1	0	1	-6	-2	0	-6	.	.
CCN(CC)c1ccc(S(=O)(=O)N2CCOCC2)cc1NC(=O)CN1C(=O)NC2(CCC(C)CC2)C1=O (configuration not stated)	-1	-1	2	0	-4	-7	.	.
CSc1ccc(/C=N/NC(=O)CN2CCN(Cc3ccc(Cl)cc3)CC2)cc1	0	-1	-11	-7	3	-25	.	.
O=C(Nc1c(F)cc(F)cc1Br)c1cc(-c2ccccc2)on1	1	0	19	0	-1	1	.	.
CC(C)(C)c1ccc(C2(C)NC(=O)N(CC(=O)c3ccc[nH]3)C2=O)cc1 (configuration not stated)	0	-12	-6	11*	9	15	4	3
Cc1onc(-c2ccccc2Cl)c1C(=O)Nc1cccc2cccnc12	23	0	19	12*	-5	15	20*	18*
O=C(CN1C(=O)NC2(CCCCC2)C1=O)Nc1ccc2c(c1)OCCCO2	1	0	1	11*	4	1	4	2
CCc1ccc(-c2csc3[n+]2CCN3C(C)=O)cc1	-3	.	-4	2	-2	3	.	.
SMILES	MPTP inh	NR3A LBD binder	SKN-1 block	ADAM17 inh	MT1-MMP act inh	ADAM10 inh	ADAM10 counter	ADAM17 confirm
Cc1ccc(NC(=O)Cc2noc3ccccc23)cc1	2	-1	-2	-1	5	2	.	.
CN(C(=O)COC(=O)CCc1c[nH]c2ccccc12)C(c1ccccc1)c1ccccc1	-1	-11	1	11*	1	18	28*	15*
CCCCNC(=S)NCc1ccc2c(c1)cc(C)n2C	-1	-10	16	-3	4	-9	.	.
CCOC(=O)c1ccc(S(=O)(=O)Nc2cc(C(C)(C)C)no2)cc1	4	-2	32	-3	-1	-4	.	.
CCC(CC)C(=O)Nc1cccc(C(=O)Nc2ccc(S(=O)(=O)Nc3ccc(C)cc3)cc2)c1	11	19*	5	8.8*	-14	18	22*	17*
CCN(c1ccccc1)S(=O)(=O)c1c[nH]c2ccc([N+](=O)[O-])cc12	29	3	16	9.3*	1	6	32*	16*
O=C(NC(Cc1c[nH]c2ccccc12)C(=O)N1CCOCC1)c1cccs1 (configuration not stated)	-1	2	9	2	-2	-11	.	.
CC1CCC(C(C)C)C(OCC(O)CN2CCOCC2)C1 (configuration not stated)	0	2	9	-3	-5	-7	.	.
CCn1c(O)c(/C=C2\C=NN=C2c2ccccc2)sc1=S	18	-2	-4	5	0	11	.	.
O=C(CCCN1C(=O)/C(=C\c2cccs2)SC1=S)Nc1ccc(O)cc1	2	2	30	1	4	14	.	.
CS(=O)(=O)NCCCNc1ccc(C(F)(F)F)cc1[N+](=O)[O-]	2	-1	-13	-6	4	-9	.	.
O=C(CCc1nc(-c2ccccc2)no1)NC1CCCCC1	1	1	16	9.0*	.	3	-5	2
COc1ccc(-n2nnnc2SCC(=O)c2cccc(OC)c2)cc1	1	4	-1	10*	1	7	8	8
